≈ marks a conversion by molar mass, not a printed value.
Legend:
HeLa = assay: Cytotoxicity against human HeLa cells by MTT assay; type: functional, cell-based
Procedure, shortened: (§1)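 MTT read-out following Mosmann's method; IC50 for each cell line derived from four individual observations.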

[1] = Cytotoxicity against human MDA231 cells by MTT assay; type: functional, cell-based; conditions: MDA-MB-231; procedure, shortened: as §1
Escherichia coli = assay: Antimicrobial activity against Escherichia coli MTCC 739 by microtiter broth dilution method; type: functional
Procedure, shortened: (§2)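 MIC determined by microtiter broth dilution, with neomycin as the reference control; each organism's value derived from four individual observations.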

Raoultella planticola = assay: Antimicrobial activity against Klebsiella planticola MTCC 530 by microtiter broth dilution method; type: functional; procedure, shortened: as §2
Pseudomonas aeruginosa = assay: Antimicrobial activity against Pseudomonas aeruginosa MTCC 2453 by microtiter broth dilution method; type: functional; procedure, shortened: as §2
Bacillus subtilis = assay: Antimicrobial activity against Bacillus subtilis MTCC 121 by microtiter broth dilution method; type: functional; procedure, shortened: as §2
MCF7 = assay: Cytotoxicity against human MCF7 cells by MTT assay; type: functional, cell-based
Procedure, shortened: (§3)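 MTT assay following Mosmann's method. Each IC50 was derived from four individual observations for each cell line.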

Staphylococcus aureus [2] = assay: Antimicrobial activity against Staphylococcus aureus MTCC 96 by microtiter broth dilution method; type: functional; procedure, shortened: as §2
[3] = Cytotoxicity against mouse Neuro2a cells by MTT assay; type: functional, cell-based; conditions: N2a; procedure, shortened: as §3
Staphylococcus aureus [4] = assay: Antimicrobial activity against Staphylococcus aureus MLS16 MTCC 96 by microtiter broth dilution method; type: functional; conditions: MLS16 MTCC 2940, in the assay text read “MTCC 2940” for “MTCC 96”; procedure, shortened: as §2
A549 = assay: Cytotoxicity against human A549 cells by MTT assay; type: functional, cell-based; procedure, shortened: as §1

Compound	IC50 (HeLa)	IC50 [1]	MIC (Escherichia coli)	MIC (Raoultella planticola)	MIC (Pseudomonas aeruginosa)	MIC (Bacillus subtilis)	IC50 (MCF7)	MIC (Staphylococcus aureus [2])	IC50 [3]	MIC (Staphylococcus aureus [4])	IC50 (A549)
COc1cccc2c1C(=O)c1c(O)c3c(c(O)c1C2=O)C[C@@](O)(C(=O)CO)C[C@@H]3O[C@H]1C[C@H](N)[C@H](O)[C@H](C)O1 [DOXORUBICIN]	< 1 µM	< 1 µM									
C[C@H]1C[C@@H]2[C@H](CC[C@](C)(O)/C=C3\[C@H](O)[C@@H](C)C[C@@]3(O)C1=O)C2(C)C [MULTIFIDANOL]	15.4 µM	7.04 µM	4.68 µg/mL (≈ 13.9 µM)	9.37 µg/mL (≈ 27.8 µM)	9.37 µg/mL (≈ 27.8 µM)	4.68 µg/mL (≈ 13.9 µM)	6.39 µM	18.8 µg/mL (≈ 55.7 µM)	6.35 µM	18.8 µg/mL (≈ 55.7 µM)	6.27 µM
CC1=C[C@@]2(O)C(=O)[C@@H](C)C[C@@H]3[C@H](CC[C@](C)(O)/C=C/2[C@@H]1O)C3(C)C [MULTIFIDENOL]	7.56 µM	5.39 µM					8.57 µM	4.68 µg/mL (≈ 14 µM)	5.6 µM	4.68 µg/mL (≈ 14 µM)	12.5 µM
